According to ChEMBL document CHEMBL5705890, “Antitumor activity of an allosteric inhibitor of centromere-associated protein-E” (Proc Natl Acad Sci U S A, 2010):

Columns and labels:
Assay type in all cases: functional
AN3-CA [1] = experiment: Anticancer activity against human AN3-CA cells assessed as cell growth inhibition measured after 72 hrs by DAPI staining based analysis
How it was run: (§1)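 Cells were seeded and, after 24 h, DNA content was read as T0. Cells were then exposed to varying drug concentrations for a further 72 h (T72). Fixed cells were DAPI-stained and DNA content measured by automated imaging. T72 values were normalized to T0. GI50 is the concentration giving 50% growth inhibition between T0 and Ymax, obtained by curve fitting.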

ARH-77 [2] = experiment: Anticancer activity against human ARH-77 cells assessed as cell growth inhibition measured after 72 hrs by DAPI staining based analysis; how it was run: as §1
CAL-27 = experiment: Anticancer activity against human CAL-27 cells assessed as cell growth inhibition measured after 72 hrs by DAPI staining based analysis
How it was run: (§2)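 Cells were seeded, and DNA content at 24 h after seeding (T0) was read by imaging of fixed, DAPI-stained cells. Cells were then exposed to a range of drug concentrations for a further 72 h (T72) and DNA content was read again. T72 values were normalized to T0, and GI50 was taken from curve fits as the concentration giving 50% growth inhibition relative to T0 and Ymax.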

CHL-1 = experiment: Anticancer activity against human CHL-1 cells assessed as cell growth inhibition measured after 72 hrs by DAPI staining based analysis; how it was run: as §2
DBTRG-05MG = experiment: Anticancer activity against human DBTRG-05MG cells assessed as cell growth inhibition measured after 72 hrs by DAPI staining based analysis
How it was run: (§3)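 Cells seeded, DAPI-stained DNA content of fixed cells read by imaging 24 h after seeding (T0), and again after a further 72 h exposure to a range of drug concentrations (T72). T72 values were normalized to T0. Curve fits gave the concentration producing 50% growth inhibition relative to T0 and Ymax (GI50).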

DLD-1 = experiment: Anticancer activity against human DLD-1 cells assessed as cell growth inhibition measured after 72 hrs by DAPI staining based analysis; how it was run: as §3
G-402 = experiment: Anticancer activity against human G-402 cells assessed as cell growth inhibition measured after 72 hrs by DAPI staining based analysis; how it was run: as §3
H4 = experiment: Anticancer activity against human H4 cells assessed as cell growth inhibition measured after 72 hrs by DAPI staining based analysis; how it was run: as §3
HT-29 = experiment: Anticancer activity against human HT-29 cells assessed as cell growth inhibition measured after 72 hrs by DAPI staining based analysis
[3] = Anticancer activity against human MJ cells assessed as cell growth inhibition measured after 72 hrs by DAPI staining based analysis
NCI-H2171 = experiment: Anticancer activity against human NCI-H2171 cells assessed as cell growth inhibition measured after 72 hrs by DAPI staining based analysis
NCI-H292 = experiment: Anticancer activity against human NCI-H292 cells assessed as cell growth inhibition measured after 72 hrs by DAPI staining based analysis
NCI-H716 = experiment: Anticancer activity against human NCI-H716 cells assessed as cell growth inhibition measured after 72 hrs by DAPI staining based analysis
NCI-H747 = experiment: Anticancer activity against human NCI-H747 cells assessed as cell growth inhibition measured after 72 hrs by DAPI staining based analysis
NCI-H82 = experiment: Anticancer activity against human NCI-H82 cells assessed as cell growth inhibition measured after 72 hrs by DAPI staining based analysis
RPMI-6666 = experiment: Anticancer activity against human RPMI-6666 cells assessed as cell growth inhibition measured after 72 hrs by DAPI staining based analysis
SF-268 = experiment: Anticancer activity against human SF-268 cells assessed as cell growth inhibition measured after 72 hrs by DAPI staining based analysis
UACC-257 = experiment: Anticancer activity against human UACC-257 cells assessed as cell growth inhibition measured after 72 hrs by DAPI staining based analysis
WiDr = experiment: Anticancer activity against human WiDr cells assessed as cell growth inhibition measured after 72 hrs by DAPI staining based analysis
A2780 = experiment: Anticancer activity against human A2780 cells assessed as cell doubling measured for 72 hrs by DAPI staining based analysis
A-431 = experiment: Anticancer activity against human A-431 cells assessed as cell doubling measured for 72 hrs by DAPI staining based analysis
AN3-CA [4] = experiment: Anticancer activity against human AN3-CA cells assessed as cell doubling measured for 72 hrs by DAPI staining based analysis
ARH-77 [5] = experiment: Anticancer activity against human ARH-77 cells assessed as cell doubling measured for 72 hrs by DAPI staining based analysis
C-4-II = experiment: Anticancer activity against human C-4-II cells assessed as cell doubling measured for 72 hrs by DAPI staining based analysis
ES-2 = experiment: Anticancer activity against human ES2 cells assessed as cell doubling measured for 72 hrs by DAPI staining based analysis
GCT = experiment: Anticancer activity against human GCT cells assessed as cell doubling measured for 72 hrs by DAPI staining based analysis
HMCB cell line = experiment: Anticancer activity against human HMCB cells assessed as cell doubling measured for 72 hrs by DAPI staining based analysis
JEG-3 = experiment: Anticancer activity against human JEG-3 cells assessed as cell doubling measured for 72 hrs by DAPI staining based analysis
[6] = Anticancer activity against human MJ cells assessed as cell doubling measured for 72 hrs by DAPI staining based analysis
NCI-H2122 = experiment: Anticancer activity against human NCI-H2122 cells assessed as cell doubling measured for 72 hrs by DAPI staining based analysis
SK-UT-1 = experiment: Anticancer activity against human SK-UT-1 cells assessed as cell doubling measured for 72 hrs by DAPI staining based analysis
SNU-387 = experiment: Anticancer activity against human SNU-387 cells assessed as cell doubling measured for 72 hrs by DAPI staining based analysis
SNU-423 = experiment: Anticancer activity against human SNU-423 cells assessed as cell doubling measured for 72 hrs by DAPI staining based analysis
SW780 = experiment: Anticancer activity against human SW780 cells assessed as cell doubling measured for 72 hrs by DAPI staining based analysis
SW948 = experiment: Anticancer activity against human SW948 cells assessed as cell doubling measured for 72 hrs by DAPI staining based analysis
T47D = experiment: Anticancer activity against human T47D cells assessed as cell doubling measured for 72 hrs by DAPI staining based analysis
U-251 = experiment: Anticancer activity against human U-251 cells assessed as cell doubling measured for 72 hrs by DAPI staining based analysis
UACC-62 = experiment: Anticancer activity against human UACC-62 cells assessed as cell doubling measured for 72 hrs by DAPI staining based analysis
NCI-H460 = experiment: Antitumor activity against human NCI-H460 cells in xenograft model assessed as difference between median time to endpoint time of treated versus control group at 62.5 mg/kg
MCF7 = experiment: Antitumor activity against human MCF7 cells in xenograft model assessed as tumor growth delay at 62.5 mg/kg relative to control
SK-OV-3 = experiment: Antitumor activity against human SK-OV-3 cells in xenograft model assessed as tumor growth delay at 62.5 mg/kg relative to control

For `CC(C)Oc1ccc(C(=O)N[C@H](CNC(=O)CN(C)C)Cc2ccc(-c3cn4cccc([C@H](C)O)c4n3)cc2)cc1Cl` [GSK-923295A], the GI50 (AN3-CA [1]) was 23 nM, the GI50 (ARH-77 [2]) was 34 nM and the GI50 (CAL-27) was 47 nM. For the same compound, the GI50 (CHL-1) was 24 nM, the GI50 (DBTRG-05MG) was 17 nM and the GI50 (DLD-1) was 60 nM. It also gave a GI50 (G-402) of 31 nM, a GI50 (H4) of 31 nM and a GI50 (HT-29) of 14 nM. For the same compound, the GI50 [3] was 50 nM, the GI50 (NCI-H2171) was 24 nM and the GI50 (NCI-H292) was 31 nM. The GI50 (NCI-H716) was 174 nM, the GI50 (NCI-H747) was 163 nM and the GI50 (NCI-H82) was 18 nM. It also gave a GI50 (RPMI-6666) of 88 nM, a GI50 (SF-268) of 26 nM and a GI50 (UACC-257) of 32 nM. For the same compound, the GI50 (WiDr) was 18 nM, the Activity (A2780) was 1.62 and the Activity (A-431) was 2.95. The Activity (AN3-CA [4]) was 1.74, the Activity (ARH-77 [5]) was 1.62 and the Activity (C-4-II) was 2.42. It also gave an Activity (ES-2) of 3.69, an Activity (GCT) of 2.3 and an Activity (HMCB cell line) of 2.92. It also gave an Activity (JEG-3) of 2.9, an Activity [6] of 3.39 and an Activity (NCI-H2122) of 2.82. It also gave an Activity (SK-UT-1) of 2.88, an Activity (SNU-387) of 1.21 and an Activity (SNU-423) of 1.44. The Activity (SW780) was 2.73, the Activity (SW948) was 1.9 and the Activity (T47D) was 1.44. For the same compound, the Activity (U-251) was 3.04, the Activity (UACC-62) was 2.12 and the Time (NCI-H460) was 15.4 days. It also gave an Activity (MCF7) of 20% and an Activity (SK-OV-3) of 194%.
